# Experimental data taken from PubChem BioAssay.
# Calls of active or inactive are those of the source.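 How the source made its calls, unless noted: active means GFP response above 150% of the DMSO level; inconclusive means fewer than 70 events counted for a yeast strain; inactive means the rest.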
# Legend:
# [1] = RPL19A-GFP modulators, yeast TOR pathway, confirmation, cell-based, S. cerevisiae, flow cytometry, cherry picks, mother/daughter gates (AID 2270;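 active means GFP response below 50% of the DMSO control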); conditions: S. cerevisiae RPL19A-GFP strain, 3 h, at 10 µM, stronger effect = lower value, 100 = same GFP as DMSO wells
# [2] = LAP4-GFP expression modulators in yeast, confirmation, cell-based, cherry picks, flow cytometry, mother/daughter gates (AID 2271;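 active means GFP response above 150% of the DMSO control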;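 further: ratio of sample to DMSO plate mean so 100% equals DMSO level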); conditions: S. cerevisiae LAP4-GFP strain, 3 h, at 10 µM, stronger effect = higher value, 100 means same as DMSO control
# Outline: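 Material – Alexa Fluor 633-labelled Saccharomyces cerevisiae GFP-fusion strain, single-plex · Incubation – compound exposure 3 h at 30 °C, end-over-end rotation · Measured by – GFP by flow cytometry · Measure – median GFP fluorescence as percent of plate-mean DMSO wells · Control set – positive rapamycin (400 ng/mL), negative DMSO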
# [3] = modulators of MEP2-GFP levels in yeast, confirmation, S. cerevisiae, flow cytometry GFP, cherry picks (AID 2272;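 active means GFP response above 150% of the DMSO control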;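 further: ratio of well signal to plate DMSO mean so 100% equals DMSO level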); conditions: S. cerevisiae MEP2-GFP strain, 3 h, at 10 µM, stronger effect = higher value
# [4] = AGP1-GFP expression modulators, hit retest, confirmation, cell-based, flow cytometry, S. cerevisiae, cherry picks (AID 2273);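 further: median GFP channel fluorescence over the whole cell population gate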; conditions: S. cerevisiae AGP1-GFP strain, 3 h, at 10 µM
# [5] = modulators of CIT2-GFP expression in yeast, confirmation, S. cerevisiae, GFP fusion, cherry picks, mother/daughter gates (AID 2274); conditions: S. cerevisiae CIT2-GFP strain, flow cytometry, 3 h, at 10 µM, stronger effect = higher value
# [6] = measured here: daughter cell gate
# [7] = measured here: mother cell gate
# [8] = measured here: daughter cell gate response
# [9] = measured here: mother cell gate response
Compound,GFP response vs DMSO [1],"GFP response vs DMSO [1, 6]","GFP response vs DMSO [1, 7]",GFP response relative to DMSO [2],"GFP response relative to DMSO [2, 8]","GFP response relative to DMSO [2, 9]",GFP response vs DMSO [3],"GFP response, % of DMSO [4]","GFP response, % of DMSO [5]","GFP response, % of DMSO [5, 6]","GFP response, % of DMSO [5, 7]"
Cc1noc(/C=C/c2ccccn2)c1[N+](=O)[O-],95.6% (inactive),96.1%,90.8%,139% (inactive),132%,142%,99% (inactive),96.7% (inactive),90.1% (inactive),97.4%,84.6%
CC(C)c1ccc(C(=O)N/N=C/c2cccc(Cl)c2Cl)cc1,93.4% (inactive),88%,92.6%,112% (inactive),110%,116%,103% (inactive),95.7% (inactive),87.2% (inactive),83%,85.8%
COc1cc(NC(=O)c2c(OC)cccc2OC)ccc1NC(=O)c1cc2ccccc2o1,96% (inactive),95.5%,96.5%,109% (inactive),104%,108%,102% (inactive),95.4% (inactive),96.4% (inactive),98.3%,93.3%
COc1ccc(-c2nc3cc(C)ccn3c2NCC2CCCO2)cc1OC (stereo not drawn),94.8% (inactive),96.4%,93.4%,97% (inactive),94.2%,96.2%,99% (inactive),104% (inactive),100% (inactive),101%,99.3%
Cn1c(=O)c2ccccc2n(Cc2cccc(F)c2)c1=O,97.6% (inactive),97.8%,97.3%,104% (inactive),101%,105%,103% (inactive),101% (inactive),94.4% (inactive),95.8%,93.8%
COc1cc(SSc2cc(OC)cc([N+](=O)[O-])c2N)c(N)c([N+](=O)[O-])c1,89% (inactive),78.4%,80.4%,265% (active),153%,252%,118% (inactive),124% (inactive),145% (inactive),112%,143%
CC(C)(C)NC(=O)c1ccccc1-c1nc(-c2ccccc2Cl)no1,94.8% (inactive),95.9%,93.2%,99.5% (inactive),99.1%,99.4%,107% (inactive),97.3% (inactive),93% (inactive),92%,93.2%
CN1CC(=O)NC1=NC(=O)C12CC3CC(CC(C3)C1)C2,95% (inactive),93.9%,96%,102% (inactive),97.9%,103%,97.5% (inactive),92.3% (inactive),93.5% (inactive),94.6%,92.1%
Cc1ccc2c(c1)c(/C=C/c1cc[n+](C)cc1)c(C)n2C,107% (inactive),109%,108%,178% (active),194%,173%,226% (active),114% (inactive),184% (active),191%,177%
COc1ccccc1N=Cc1nc(-c2ccccc2)oc1OC(C)=O,98.2% (inactive),96.9%,98.3%,103% (inactive),101%,106%,101% (inactive),70.7% (inactive),90.1% (inactive),88.4%,90.7%
CN(C)c1ccc(/C=N/NC(=O)c2ccc(Cl)cc2)cc1,98% (inactive),97%,97.4%,102% (inactive),97.9%,103%,102% (inactive),100% (inactive),97.8% (inactive),98.3%,95.6%
O=C(/C=C/c1cc(Br)ccc1O)c1ccco1,99.9% (inactive),101%,99%,151% (active),135%,153%,122% (inactive),100% (inactive),95% (inactive),98.3%,91%
CCOc1ccccc1NC(=O)c1nc(S(=O)(=O)Cc2ccccc2)ncc1Cl,97.8% (inactive),99.8%,97.1%,94.1% (inactive),96%,95.4%,103% (inactive),106% (inactive),98.6% (inactive),101%,97.1%
COc1ccc(CNC(=O)c2c(O)c3ccccc3n(C)c2=O)cc1OC,96.9% (inactive),97.8%,96.7%,90.6% (inactive),92.9%,91.3%,110% (inactive),99.1% (inactive),103% (inactive),105%,103%
O=C(COC(=O)c1cccs1)Nc1nc(-c2ccccc2)cs1,97% (inactive),95.6%,98.4%,99.2% (inactive),99.2%,99.3%,96.2% (inactive),99.1% (inactive),99.7% (inactive),99.1%,96.1%
CCOc1ccc(N/N=C(/C#N)C(N)=O)cc1,82.7% (inactive),65.8%,81.8%,237% (active),182%,250%,176% (active),113% (inactive),161% (active),128%,159%
Cc1nnc(NC(=O)c2nc(S(=O)(=O)Cc3ccccc3C)ncc2Cl)s1,97.1% (inactive),96.4%,94.4%,98.9% (inactive),99%,97.4%,99.3% (inactive),98.2% (inactive),97.2% (inactive),97.6%,96%

Compound,GFP response vs DMSO [1],"GFP response vs DMSO [1, 6]","GFP response vs DMSO [1, 7]",GFP response relative to DMSO [2],"GFP response relative to DMSO [2, 8]","GFP response relative to DMSO [2, 9]",GFP response vs DMSO [3],"GFP response, % of DMSO [4]","GFP response, % of DMSO [5]","GFP response, % of DMSO [5, 6]","GFP response, % of DMSO [5, 7]"
Cc1nnc(NC(=O)c2ccc(S(=O)(=O)N3CCCCCC3)cc2)o1,99.4% (inactive),99.3%,100%,97% (inactive),97.5%,97.3%,101% (inactive),99% (inactive),100% (inactive),103%,96.8%
O=C(OCc1cc(Cl)ccc1OC(F)F)c1ccc([N+](=O)[O-])o1,97% (inactive),99.8%,94%,114% (inactive),110%,120%,100% (inactive),95.7% (inactive),95.2% (inactive),98.1%,92.3%
COc1cc(NC(=O)C(C)C)ccc1NC(=O)c1cc2ccccc2o1,102% (inactive),99.8%,103%,92.6% (inactive),92.5%,94.2%,102% (inactive),97.8% (inactive),103% (inactive),101%,104%
COc1ccc(-c2noc(CCCC(=O)NCCc3ccccc3)n2)cc1OC,99.3% (inactive),97.3%,97.3%,100% (inactive),101%,101%,103% (inactive),100% (inactive),101% (inactive),101%,100%
Cc1ccc(/C=C/C(=O)c2ccccc(=O)c2O)c(C)c1,90.2% (inactive),112%,93.5%,152% (active),146%,158%,137% (inactive),84.3% (inactive),103% (inactive),99.2%,96.8%
CSc1ccc(/C=C/C(=O)c2ccc(NC(C)=O)cc2)cc1,111% (inactive),93.2%,94.5%,111% (inactive),104%,113%,101% (inactive),97.5% (inactive),91.5% (inactive),90.2%,82.1%
O=C1c2cccc3cccc(c23)C(=O)N1c1nncs1,103% (inactive),102%,103%,91.4% (inactive),94.1%,92.1%,102% (inactive),99.8% (inactive),96.5% (inactive),94.8%,99.8%
Cc1nc2c(-c3ccc(F)cc3)cnn2c(N)c1-c1ccccc1,99.6% (inactive),97.9%,98.8%,101% (inactive),97.5%,100%,103% (inactive),96.7% (inactive),103% (inactive),101%,104%
CNC(=O)/C(C#N)=C/c1c(N(Cc2ccccc2)Cc2ccccc2)nc2ccccn2c1=O,97.3% (inactive),98.1%,96.9%,100% (inactive),99%,101%,93.1% (inactive),104% (inactive),100% (inactive),101%,99.3%
Cc1cccn2c(=O)c(/C=C(\C#N)C(=O)NC3CCS(=O)(=O)C3)c(N3CCC(C)CC3)nc12 (stereo not drawn),102% (inactive),101%,102%,96.2% (inactive),97.2%,95.2%,102% (inactive),101% (inactive),107% (inactive),99.7%,109%
O=C(O)c1ccc(SCc2cnc(Cl)s2)cc1,104% (inactive),96.7%,103%,116% (inactive),99%,112%,110% (inactive),114% (inactive),108% (inactive),101%,104%
COCc1nnc(NC(=O)c2ccc(S(=O)(=O)N(C)C3CCCCC3)cc2)o1,97.6% (inactive),98.6%,97.2%,103% (inactive),102%,104%,102% (inactive),97.8% (inactive),103% (inactive),103%,102%
CCC(=O)Nc1cccc(C(=O)/C=C/c2cc(Br)ccc2OC)c1,98.8% (inactive),99.2%,97.7%,103% (inactive),98.7%,110%,104% (inactive),97.2% (inactive),93.9% (inactive),94.8%,91.2%
Cc1ccc(N(C(=O)CNC(=O)c2ccco2)C(C(=O)NC2CCCC2)c2cccnc2)cc1C (stereo not drawn),104% (inactive),100%,108%,95.7% (inactive),95.9%,95.2%,99% (inactive),105% (inactive),102% (inactive),99.2%,102%
COc1ccc(C(c2c(C)[nH]n(C(N)=S)c2=O)C(C#N)C#N)cc1 (stereo not drawn),105% (inactive),96.2%,98.8%,317% (active),246%,299%,104% (inactive),101% (inactive),89.2% (inactive),92.7%,79.3%
O=C1c2ccccc2C2=Nc3ccccc3SC(c3cccc(F)c3)C12 (stereo not drawn),102% (inactive),98.4%,102%,106% (inactive),108%,102%,139% (inactive),103% (inactive),117% (inactive),106%,106%
